Test results published in ChEMBL document CHEMBL3259795, “Cephalochromin induces G0/G1 cell cycle arrest and apoptosis in A549 human non-small-cell lung cancer cells by inflicting mitochondrial disruption” (J Nat Prod, 2014).
Calls of active or inactive are those of the source. No cut-off for these calls is given here.

Assays:
[1] = tested on: A549; test: Induction of apoptosis in human A549 cells assessed as induction of ROS production at 10 uM using DCF-DA staining by flow cytometry analysis relative to control; assay type: functional, cell-based; details: TDE = time-dependent effect
Method in brief: (§1)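 Cells pretreated 1 h with or without 1 mM Tiron, then 10 μM for 1, 3 or 5 h; intracellular ROS read by DCF-DA flow cytometry; mean ± SEM of three independent determinations versus vehicle.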

[2] = tested on: A549; test: Induction of apoptosis in human A549 cells assessed as DNA level at 3 to 30 uM using propidium iodide staining by flow cytometry analysis; assay type: functional, cell-based; details: TDE = time-dependent effect
Method in brief: (§2)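 A549 cells treated at 3, 10 or 30 μM for 24, 36 or 48 h, fixed, stained with propidium iodide; hypodiploid apoptotic fraction counted by FACScan flow cytometry; mean ± SEM of three determinations versus vehicle control.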

[3] = tested on: A549; test: Cytotoxicity against human A549 cells after 48 hrs by SRB assay; assay type: functional, cell-based
Method in brief: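 A549 cells exposed to a range of concentrations for 48 h, fixed and stained with sulforhodamine B to measure cell number; IC50 from three independent determinations, mean ± SEM.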

[4] = tested on: A549; test: Induction of apoptosis in human A549 cells assessed as reduction of survivin expression at 10 uM by Western blot analysis; assay type: functional, cell-based; details: TDE = time-dependent effect
Method in brief: (§3)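 A549 cells given 10 μM for 6, 12, 24, 36 h; lysates blotted (40 μg protein, SDS-PAGE, PVDF) for caspase-3/-8/-9, PARP, survivin, Bad, Bcl-xL; ECL detection; survivin bands quantified densitometrically; three independent experiments.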

[5] = tested on: A549; test: Cell cycle arrest in human A549 cells assessed as accumulation at G2/M phase at 10 uM after 48 hrs using propidium iodide staining by flow cytometry analysis (reference value: 31.9 +/- 1.4%); assay type: functional
[6] = tested on: A549; test: Cell cycle arrest in human A549 cells assessed as accumulation at G2/M phase at 10 uM after 24 hrs using propidium iodide staining by flow cytometry analysis (reference value: 35.2 +/- 2.3%); assay type: functional
[7] = tested on: A549; test: Induction of apoptosis in human A549 cells assessed as reduction of Bcl-xL expression at 10 uM after 6 to 36 hrs by Western blot analysis; assay type: functional, cell-based; method in brief: as §3
[8] = tested on: Caco-2; test: Cytotoxicity against human Caco2 cells after 48 hrs by SRB assay; details: Caco-2, 48 h
[9] = tested on: A549; test: Induction of apoptosis in human A549 cells assessed as proteolytic cleavage of inactive procaspase-8, 9, and 3 into active caspase-8, 9, and 3 at 10 uM by Western blot analysis; assay type: functional, cell-based; details: TDE = time-dependent effect; method in brief: as §3
[10] = tested on: A549; test: Induction of apoptosis in human A549 cells assessed as induction of ROS production at 10 uM after 12 hrs using DCF-DA staining by flow cytometry analysis relative to control; assay type: functional
Method in brief: (§4)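 Intracellular ROS in A549 cells after 12 h at 1, 3, 10, 30 μM, with 5 mM H2O2 as reference, measured by flow cytometry with DCF-DA probe; fold fluorescence over vehicle control; mean ± SEM, three independent determinations.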

[11] = tested on: SW1353; test: Cytotoxicity against human SW1353 cells after 48 hrs by SRB assay; details: SW1353, 48 h
[12] = Cytotoxicity against human Hep3B cells after 48 hrs by SRB assay
[13] = tested on: A549; test: Induction of apoptosis in human A549 cells assessed as increase in expression of LC3-II at 10 uM by Western blot analysis; assay type: functional, cell-based; details: TDE = time-dependent effect
Method in brief: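 A549 cells with or without 10 μM for 6, 12, 24, 36 h; LC3 detected by Western blot with ECL; LC3 II band quantified by image analysis; three independent experiments.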

[14] = tested on: A549; test: Induction of apoptosis in human A549 cells assessed as induction of ROS production at 5 mM after 12 hrs using DCF-DA staining by flow cytometry analysis relative to control; assay type: functional; method in brief: as §4
[15] = tested on: A549; test: Induction of apoptosis in human A549 cells assessed as induction of cleaved PARP protein expression at 10 uM after 26 to 36 hrs by Western blot analysis; assay type: functional, cell-based; details: in the assay text read “24 to 36 hrs” for “26 to 36 hrs”; method in brief: as §3
[16] = tested on: A549; test: Cell cycle arrest in human A549 cells assessed as accumulation at G0/G1 phase at 10 uM after 24 hrs using propidium iodide staining by flow cytometry analysis (reference value: 51 +/- 1.1%); assay type: functional
[17] = tested on: A549; test: Induction of apoptosis in human A549 cells assessed as downregulation of cyclin D1, cyclin E, Cdk 2, and Cdk 4 protein levels at 10 uM after 6 to 36 hrs by Western blot analysis; assay type: functional, cell-based
Method in brief: (§5)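 A549 lysates after 10 μM for 6, 12, 24, 36 h, or 1, 3, 10 μM for 24 h; 40 μg protein on 8–12% SDS gels, PVDF transfer, primary antibodies 1 h at room temperature, ECL detection; three independent experiments.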

[18] = tested on: A549; test: Cell cycle arrest in human A549 cells assessed as accumulation at G0/G1 phase at 10 uM after 36 hrs using propidium iodide staining by flow cytometry analysis (reference value: 53.1 +/- 1.2%); assay type: functional
[19] = tested on: A549; test: Cell cycle arrest in human A549 cells assessed as accumulation at sub-G1 phase at 10 uM after 36 hrs using propidium iodide staining by flow cytometry analysis (reference value: 1.7 +/- 0.4%); assay type: functional
[20] = tested on: A549; test: Induction of apoptosis in human A549 cells assessed as downregulation of cyclin D1, cyclin E, Cdk 2, and Cdk 4 protein levels after 24 hrs by Western blot analysis; assay type: functional, cell-based; method in brief: as §5
[21] = tested on: A549; test: Cell cycle arrest in human A549 cells assessed as accumulation at sub-G1 phase at 10 uM after 24 hrs using propidium iodide staining by flow cytometry analysis (reference value: 2 +/- 0.3%); assay type: functional
[22] = tested on: A549; test: Induction of apoptosis in human A549 cells assessed as DNA level after 24 to 48 hrs using propidium iodide staining by flow cytometry analysis; assay type: functional, cell-based; method in brief: as §2
[23] = tested on: A549; test: Cell cycle arrest in human A549 cells assessed as accumulation at S phase at 10 uM after 48 hrs using propidium iodide staining by flow cytometry analysis (reference value: 9.5 +/- 0.7%); assay type: functional
[24] = Cytotoxicity against human HuH7 cells after 48 hrs by SRB assay; details: Huh-7, 48 h
[25] = tested on: A549; test: Induction of apoptosis in human A549 cells assessed as loss of mitochondrial membrane potential at 50 uM after 12 to 24 hrs by flow cytometry analysis; assay type: functional, cell-based
Method in brief: (§6)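 A549 cells treated 12 and 24 h, stained with rhodamine 123 for 30 min at 37 °C; mean fluorescence by FACScan flow cytometry; CCCP (50 μM) used as depolarising control; mean ± SEM of three independent determinations.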

[26] = tested on: A549; test: Cell cycle arrest in human A549 cells assessed as accumulation at S phase at 10 uM after 24 hrs using propidium iodide staining by flow cytometry analysis (reference value: 12 +/- 1.4%); assay type: functional
[27] = Cytotoxicity against human HT1080 cells after 48 hrs by SRB assay; details: HT-1080, 48 h
[28] = tested on: A549; test: Cytotoxicity against human A549 cells after 48 hrs by MTT assay; assay type: functional, cell-based
Method in brief: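 Viability of A549 cells measured by mitochondrial MTT reduction after 24 and 48 h incubation with indicated concentrations; IC50 at 48 h; mean ± SEM of three determinations, each in triplicate.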

[29] = tested on: A549; test: Cell cycle arrest in human A549 cells assessed as accumulation at G2/M phase at 10 uM after 36 hrs using propidium iodide staining by flow cytometry analysis (reference value: 35.8 +/- 1.8%); assay type: functional
[30] = tested on: A549; test: Induction of apoptosis in human A549 cells assessed as induction of ROS production at 10 uM after 5 hrs using DCF-DA staining by flow cytometry analysis in presence of Tiron; assay type: functional, cell-based; method in brief: as §1
[31] = tested on: A549; test: Induction of apoptosis in human A549 cells assessed as loss of mitochondrial membrane potential at 10 to 30 uM after 12 to 24 hrs by flow cytometry analysis; assay type: functional, cell-based; method in brief: as §6
[32] = tested on: A549; test: Induction of apoptosis in human A549 cells assessed as induction of ROS production after 12 hrs using DCF-DA staining by flow cytometry analysis; assay type: functional, cell-based; method in brief: as §4
[33] = tested on: A549; test: Induction of apoptosis in human A549 cells assessed as induction of ROS production at 3 uM after 12 hrs using DCF-DA staining by flow cytometry analysis relative to control; assay type: functional; method in brief: as §4
[34] = tested on: A549; test: Induction of apoptosis in human A549 cells assessed as reduction of Bad proteins expression at 10 uM after 6 to 36 hrs by Western blot analysis; assay type: functional, cell-based; method in brief: as §3
[35] = tested on: A549; test: Cell cycle arrest in human A549 cells assessed as accumulation at sub-G1 phase at 10 uM after 48 hrs using propidium iodide staining by flow cytometry analysis (reference value: 1.5 +/- 0.1%); assay type: functional
[36] = tested on: A549; test: Cell cycle arrest in human A549 cells assessed as accumulation at G0/G1 phase at 10 uM after 48 hrs using propidium iodide staining by flow cytometry analysis (reference value: 57.3 +/- 0.9%); assay type: functional
[37] = tested on: A549; test: Induction of apoptosis in human A549 cells assessed as hypodiploid DNA content at 10 to 20 uM after 48 hrs by flow cytometry analysis in presence of Z-VAD-fmk; assay type: functional, cell-based
Method in brief: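 Cells preincubated 2 h with or without 50 μM Z-VAD-fmk, then exposed to indicated concentrations for 48 h; hypodiploid DNA content read by flow cytometry; mean ± SEM of three independent determinations.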

[38] = tested on: A549; test: Cell cycle arrest in human A549 cells assessed as accumulation at S phase at 10 uM after 36 hrs using propidium iodide staining by flow cytometry analysis (reference value: 9.6 +/- 0.9%); assay type: functional
[39] = tested on: A549; test: Induction of apoptosis in human A549 cells assessed as induction of ROS production at 30 uM after 12 hrs using DCF-DA staining by flow cytometry analysis relative to control; assay type: functional; method in brief: as §4
[40] = tested on: A549; test: Induction of apoptosis in human A549 cells assessed as induction of ROS production at 1 uM after 12 hrs using DCF-DA staining by flow cytometry analysis relative to control; assay type: functional; method in brief: as §4

Q: Which Activity [1] does the source give for CC1CC(=O)c2c(cc3c(-c4c(O)cc(O)c5c(O)c6c(cc45)OC(C)CC6=O)c(O)cc(O)c3c2O)O1 (configuration not stated) [CEPHALOCHROMIN] here?
A: tde

Q: What about the Activity [2] of the same compound?
A: tde

Q: What about the Activity [3] of the same compound?
A: Dose-dependent effect

Q: What about the IC50 ([3]; A549, 48 h) of the same compound?
A: 2.72 µM

Q: What about the Activity [4] of the same compound?
A: tde

Q: And the Activity [5]?
A: 27.9%

Q: What about the Activity [6] of the same compound?
A: 32.7%

Q: What about the Activity [7] of the same compound?
A: Active

Q: And the IC50 [8]?
A: 12.4 µM

Q: And the Activity [9]?
A: tde

Q: What about the “fold change (FC)” value [10] of the same compound?
A: 2.87

Q: And the IC50 [11]?
A: 3.54 µM

Q: What about the IC50 [12] of the same compound?
A: 14.3 µM

Q: And the Activity [13]?
A: tde

Q: And the “fold change (FC)” value [14]?
A: 7.2

Q: And the Activity [15]?
A: Active

Q: What about the Activity [16] of the same compound?
A: 59.6%

Q: And the Activity [17]?
A: Active

Q: What about the Activity [18] of the same compound?
A: 53.7%

Q: What about the Activity [19] of the same compound?
A: 9.8%

Q: And the Activity [20]?
A: Dose-dependent effect

Q: What about the Activity [21] of the same compound?
A: 3.8%

Q: What about the Activity [22] of the same compound?
A: Dose-dependent effect

Q: What about the Activity [23] of the same compound?
A: 4.4%

Q: What about the IC50 [24] of the same compound?
A: 4.64 µM

Q: And the Activity [25]?
A: Active

Q: And the Activity [26]?
A: 3.9%

Q: And the IC50 [27]?
A: 4.98 µM

Q: And the Activity [28]?
A: Dose-dependent effect

Q: What about the IC50 ([28]; A549, 48 h) of the same compound?
A: 5.22 µM

Q: And the Activity [29]?
A: 32.3%

Q: What about the Activity [30] of the same compound?
A: inactive

Q: What about the Activity [31] of the same compound?
A: Active

Q: And the Activity [32]?
A: Dose-dependent effect

Q: And the “fold change (FC)” value [33]?
A: 1.89

Q: And the Activity [34]?
A: inactive

Q: What about the Activity [35] of the same compound?
A: 15.5%

Q: What about the Activity [36] of the same compound?
A: 52.1%

Q: What about the Activity [37] of the same compound?
A: inactive

Q: What about the Activity [38] of the same compound?
A: 4.2%

Q: What about the “fold change (FC)” value [39] of the same compound?
A: 4.65

Q: And the “fold change (FC)” value [40]?
A: 1.24
